Values after ≈ are worked out from the molar mass of the structure shown. Active and inactive are the calls of the source. The rule behind the calls is not given here.
System: Candida albicans
Experiment: Antifungal activity against Candida albicans assessed as zone of inhibition incubated for 18 hrs by spot on lawn assay
Type: functional, organism-based
Conditions: not given
In short: (§1)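 Overnight LB cultures diluted to OD600 0.01 in 0.7% LB top agar, overlaid on 1.5% LB agar; 5 mg mL−1 aqueous compound spotted at 35, 25, 10 and 5 μg with 1:1 water/methanol vehicle spot; 37 °C, 18 h; inhibition zone diameter measured by ruler.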

Row | Structure (SMILES) | Activity
1 | CCCOC(=O)[C@H]1O[C@@H](n2ccc(N)nc2=O)C=C[C@@H]1NC(=O)C[C@@H](N)CCN(C)C(=N)N | inactive

System: Enterococcus
Experiment: Antibacterial activity against vancomycin-resistant Enterococcus assessed as zone of inhibition incubated for 18 hrs by spot on lawn assay
Type: functional, organism-based
Conditions: not given
In short: (§2)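 Spot-on-lawn assay. Plates of 1.5% agar in LB were overlaid with 0.7% LB agar seeded with overnight culture at 0.01 OD600. Aqueous 5 mg mL−1 solutions were spotted at 35, 25, 10 and 5 μg, with a 1:1 water/methanol vehicle spot. After 18 h at 37 °C, inhibition zone diameters were measured with a ruler.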

Row | Structure (SMILES) | Activity
2 | CCCOC(=O)[C@H]1O[C@@H](n2ccc(N)nc2=O)C=C[C@@H]1NC(=O)C[C@@H](N)CCN(C)C(=N)N | Active

System: Enterococcus faecalis
Experiment: Antibacterial activity against Enterococcus faecalis ATCC 29212 assessed as zone of inhibition incubated for 18 hrs by spot on lawn assay
Type: functional, organism-based
Conditions: not given
In short: as §1

Row | Structure (SMILES) | Activity
3 | CCCOC(=O)[C@H]1O[C@@H](n2ccc(N)nc2=O)C=C[C@@H]1NC(=O)C[C@@H](N)CCN(C)C(=N)N | Active

System: Staphylococcus aureus
Experiment: Antibacterial activity against methicillin resistant Staphylococcus aureus assessed as zone of inhibition incubated for 18 hrs by spot on lawn assay
Type: functional, organism-based
Conditions: not given
In short: as §2

Row | Structure (SMILES) | Activity
4 | CCCOC(=O)[C@H]1O[C@@H](n2ccc(N)nc2=O)C=C[C@@H]1NC(=O)C[C@@H](N)CCN(C)C(=N)N | Active

System: Staphylococcus aureus
Experiment: Antibacterial activity against NorA deleted Staphylococcus aureus assessed as zone of inhibition incubated for 18 hrs by spot on lawn assay
Type: functional, organism-based
Conditions: not given
In short: as §1

Row | Structure (SMILES) | Activity
5 | CCCOC(=O)[C@H]1O[C@@H](n2ccc(N)nc2=O)C=C[C@@H]1NC(=O)C[C@@H](N)CCN(C)C(=N)N | Active

System: Staphylococcus aureus
Experiment: Antibacterial activity against Staphylococcus aureus assessed as zone of inhibition incubated for 18 hrs by spot on lawn assay
Type: functional, organism-based
Conditions: not given
In short: as §1

Row | Structure (SMILES) | Activity
6 | CCCOC(=O)[C@H]1O[C@@H](n2ccc(N)nc2=O)C=C[C@@H]1NC(=O)C[C@@H](N)CCN(C)C(=N)N | Active

System: not listed separately
Experiment: Cytotoxicity against human MRC5 cells incubated for 24 hrs by MTS assay
Type: toxicity, cell-based
Conditions: not given
In short: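 MRC-5 lung fibroblasts seeded 5000 per well; medium replaced with compound 16–192 μg mL−1 or matching 1:1 methanol:water vehicle; 24 h, then MTS 3–4 h; absorbance 490 nm; viability relative to untreated cells, normalized to vehicle; CC50 from two independent assays in duplicate, mean ± SD.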

Row | Structure (SMILES) | CC50 at 24 h [µg/mL]
7 | CCCOC(=O)[C@H]1O[C@@H](n2ccc(N)nc2=O)C=C[C@@H]1NC(=O)C[C@@H](N)CCN(C)C(=N)N | 10.2 (≈ 22 µM)

System: Staphylococcus aureus
Experiment: Antibacterial activity against NorA deleted Staphylococcus aureus incubated for 16 hrs by broth microdilution method
Type: functional, organism-based
Conditions: 16 h
In short: (§3)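 Cation-adjusted Mueller-Hinton broth microdilution. Overnight cultures from single colonies were diluted to OD600 0.004. Final compound range was 256–2 μg mL−1 in 1:1 methanol/water vehicle, with doxycycline and vehicle controls. Plates were incubated 16 h at 37 °C. OD600 was normalized to controls, and MIC was the lowest concentration inhibiting >90% growth. Two biological replicates in duplicate; reported as a range.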

Row | Structure (SMILES) | IC50 [µg/mL]
8 | CCCOC(=O)[C@H]1O[C@@H](n2ccc(N)nc2=O)C=C[C@@H]1NC(=O)C[C@@H](N)CCN(C)C(=N)N | 20.6 (≈ 44.3 µM)

Same assay, conditions: time 16 hrs

Row | Structure (SMILES) | MIC [µg/mL]
9 | CCCOC(=O)[C@H]1O[C@@H](n2ccc(N)nc2=O)C=C[C@@H]1NC(=O)C[C@@H](N)CCN(C)C(=N)N | 32 (≈ 68.9 µM)

System: Staphylococcus aureus
Experiment: Antibacterial activity against wild type Staphylococcus aureus 8810 incubated for 16 hrs by broth microdilution method
Type: functional, organism-based
Conditions: Staphylococcus aureus, 8810, 16 h
In short: as §3

Row | Structure (SMILES) | IC50 [µg/mL]
10 | CCCOC(=O)[C@H]1O[C@@H](n2ccc(N)nc2=O)C=C[C@@H]1NC(=O)C[C@@H](N)CCN(C)C(=N)N | 14.5 (≈ 31.2 µM)

Same assay, conditions: Staphylococcus aureus, 8810; time 16 hrs

Row | Structure (SMILES) | MIC [µg/mL]
11 | CCCOC(=O)[C@H]1O[C@@H](n2ccc(N)nc2=O)C=C[C@@H]1NC(=O)C[C@@H](N)CCN(C)C(=N)N | 32 (≈ 68.9 µM)

System: Staphylococcus aureus
Experiment: Antibacterial activity against methicillin resistant Staphylococcus aureus ATCC 43300 incubated for 16 hrs by broth microdilution method
Type: functional, organism-based
Conditions: ATCC 43300, 16 h
In short: as §3

Row | Structure (SMILES) | IC50 [µg/mL]
12 | CCCOC(=O)[C@H]1O[C@@H](n2ccc(N)nc2=O)C=C[C@@H]1NC(=O)C[C@@H](N)CCN(C)C(=N)N | 15.8 (≈ 34 µM)

Same assay, conditions: ATCC 43300, time 16 hrs

Row | Structure (SMILES) | MIC [µg/mL]
13 | CCCOC(=O)[C@H]1O[C@@H](n2ccc(N)nc2=O)C=C[C@@H]1NC(=O)C[C@@H](N)CCN(C)C(=N)N | 32 (≈ 68.9 µM)

System: Klebsiella pneumoniae
Experiment: Antibacterial activity against Klebsiella pneumoniae ATCC 29665 incubated for 16 hrs by broth microdilution method
Type: functional, organism-based
Conditions: ATCC 29665, 16 h

Row | Structure (SMILES) | IC50 [µg/mL]
14 | CCCOC(=O)[C@H]1O[C@@H](n2ccc(N)nc2=O)C=C[C@@H]1NC(=O)C[C@@H](N)CCN(C)C(=N)N | 60.1 (≈ 129 µM)

Same assay, conditions: ATCC 29665, time 16 hrs

Row | Structure (SMILES) | MIC [µg/mL]
15 | CCCOC(=O)[C@H]1O[C@@H](n2ccc(N)nc2=O)C=C[C@@H]1NC(=O)C[C@@H](N)CCN(C)C(=N)N | 128 (≈ 276 µM)

System: Pseudomonas aeruginosa
Experiment: Antibacterial activity against MexAB-OprM deleted Pseudomonas aeruginosa incubated for 16 hrs by broth microdilution method
Type: functional, organism-based
Conditions: 16 h

Row | Structure (SMILES) | IC50 [µg/mL]
16 | CCCOC(=O)[C@H]1O[C@@H](n2ccc(N)nc2=O)C=C[C@@H]1NC(=O)C[C@@H](N)CCN(C)C(=N)N | 61.6 (≈ 133 µM)

Same assay, conditions: time 16 hrs

Row | Structure (SMILES) | MIC [µg/mL]
17 | CCCOC(=O)[C@H]1O[C@@H](n2ccc(N)nc2=O)C=C[C@@H]1NC(=O)C[C@@H](N)CCN(C)C(=N)N | > 128

System: Acinetobacter baumannii
Experiment: Antibacterial activity against Acinetobacter baumannii ATCC 17978 incubated for 16 hrs by broth microdilution method
Type: functional, organism-based
Conditions: ATCC 17978, 16 h

Row | Structure (SMILES) | IC50 [µg/mL]
18 | CCCOC(=O)[C@H]1O[C@@H](n2ccc(N)nc2=O)C=C[C@@H]1NC(=O)C[C@@H](N)CCN(C)C(=N)N | 42.3 (≈ 91.1 µM)

Same assay, conditions: ATCC 17978, time 16 hrs

Row | Structure (SMILES) | MIC [µg/mL]
19 | CCCOC(=O)[C@H]1O[C@@H](n2ccc(N)nc2=O)C=C[C@@H]1NC(=O)C[C@@H](N)CCN(C)C(=N)N | 128 (≈ 276 µM)

System: Candida albicans
Experiment: Antifungal activity against Candida albicans incubated for 16 hrs by broth microdilution method
Type: functional
Conditions: not given

Row | Structure (SMILES) | MIC [µg/mL]
20 | CCCOC(=O)[C@H]1O[C@@H](n2ccc(N)nc2=O)C=C[C@@H]1NC(=O)C[C@@H](N)CCN(C)C(=N)N | > 256

System: Saccharomyces cerevisiae
Experiment: Antifungal activity against Saccharomyces cerevisiae incubated for 16 hrs by broth microdilution method
Type: functional
Conditions: not given

Row | Structure (SMILES) | MIC [µg/mL]
21 | CCCOC(=O)[C@H]1O[C@@H](n2ccc(N)nc2=O)C=C[C@@H]1NC(=O)C[C@@H](N)CCN(C)C(=N)N | 32 (≈ 68.9 µM)

System: not listed separately
Experiment: Selectivity index, ratio of CC50 for human MRC5 cells to IC50 for NorA deleted Staphylococcus aureus
Type: toxicity
Conditions: read-out: Ratio CC50/IC50

Row | Structure (SMILES) | selectivity ratio
22 | CCCOC(=O)[C@H]1O[C@@H](n2ccc(N)nc2=O)C=C[C@@H]1NC(=O)C[C@@H](N)CCN(C)C(=N)N | 0.5

System: not listed separately
Experiment: Selectivity index, ratio of CC50 for human MRC5 cells to IC50 for Staphylococcus aureus
Type: toxicity
Conditions: read-out: Ratio CC50/IC50

Row | Structure (SMILES) | selectivity ratio
23 | CCCOC(=O)[C@H]1O[C@@H](n2ccc(N)nc2=O)C=C[C@@H]1NC(=O)C[C@@H](N)CCN(C)C(=N)N | 0.7

System: not listed separately
Experiment: Selectivity index, ratio of CC50 for human MRC5 cells to IC50 for methicillin resistant Staphylococcus aureus
Type: toxicity
Conditions: read-out: Ratio CC50/IC50

Row | Structure (SMILES) | selectivity ratio
24 | CCCOC(=O)[C@H]1O[C@@H](n2ccc(N)nc2=O)C=C[C@@H]1NC(=O)C[C@@H](N)CCN(C)C(=N)N | 0.6

System: not listed separately
Experiment: Selectivity index, ratio of CC50 for human MRC5 cells to IC50 for Enterococcus faecalis ATCC 29212
Type: toxicity
Conditions: read-out: Ratio CC50/IC50

Row | Structure (SMILES) | selectivity ratio
25 | CCCOC(=O)[C@H]1O[C@@H](n2ccc(N)nc2=O)C=C[C@@H]1NC(=O)C[C@@H](N)CCN(C)C(=N)N | 1

System: not listed separately
Experiment: Selectivity index, ratio of CC50 for human MRC5 cells to IC50 for vancomycin-resistant Enterococcus
Type: toxicity
Conditions: read-out: Ratio CC50/IC50

Row | Structure (SMILES) | selectivity ratio
26 | CCCOC(=O)[C@H]1O[C@@H](n2ccc(N)nc2=O)C=C[C@@H]1NC(=O)C[C@@H](N)CCN(C)C(=N)N | 0.4

System: not listed separately
Experiment: Selectivity index, ratio of CC50 for human MRC5 cells to IC50 for Klebsiella pneumoniae ATCC 29665
Type: toxicity
Conditions: read-out: Ratio CC50/IC50

Row | Structure (SMILES) | selectivity ratio
27 | CCCOC(=O)[C@H]1O[C@@H](n2ccc(N)nc2=O)C=C[C@@H]1NC(=O)C[C@@H](N)CCN(C)C(=N)N | 0.2

System: not listed separately
Experiment: Selectivity index, ratio of CC50 for human MRC5 cells to IC50 for MexAB-OprM deleted Pseudomonas aeruginosa
Type: toxicity
Conditions: read-out: Ratio CC50/IC50

Row | Structure (SMILES) | selectivity ratio
28 | CCCOC(=O)[C@H]1O[C@@H](n2ccc(N)nc2=O)C=C[C@@H]1NC(=O)C[C@@H](N)CCN(C)C(=N)N | 0.2

System: not listed separately
Experiment: Selectivity index, ratio of CC50 for human MRC5 cells to IC50 for Acinetobacter baumannii ATCC 17978
Type: toxicity
Conditions: read-out: Ratio CC50/IC50

Row | Structure (SMILES) | selectivity ratio
29 | CCCOC(=O)[C@H]1O[C@@H](n2ccc(N)nc2=O)C=C[C@@H]1NC(=O)C[C@@H](N)CCN(C)C(=N)N | 0.2

System: Enterococcus faecalis
Experiment: Antibacterial activity against Enterococcus faecalis ATCC 29212 incubated for 20 hrs by broth microdilution method
Conditions: ATCC 29212, 20 h

Row | Structure (SMILES) | IC50 [µg/mL] | MIC [µg/mL]
30 | CCCOC(=O)[C@H]1O[C@@H](n2ccc(N)nc2=O)C=C[C@@H]1NC(=O)C[C@@H](N)CCN(C)C(=N)N | 10.5 (≈ 22.6 µM) | 16 (≈ 34.4 µM)

System: Enterococcus
Experiment: Antibacterial activity against vancomycin-resistant Enterococcus incubated for 20 hrs by broth microdilution method
Conditions: not given

Row | Structure (SMILES) | IC50 [µg/mL] | MIC [µg/mL]
31 | CCCOC(=O)[C@H]1O[C@@H](n2ccc(N)nc2=O)C=C[C@@H]1NC(=O)C[C@@H](N)CCN(C)C(=N)N | 23.6 (≈ 50.8 µM) | 128 (≈ 276 µM)

From ChEMBL document CHEMBL5252669, “Semisynthetic blasticidin S ester derivatives show enhanced antibiotic activity” (RSC Med Chem, 2023)
